ChEMBL document CHEMBL3124905, “Isothiocoumarin-3-carboxylic acid derivatives: synthesis, anticancer and antitrypanosomal activity evaluation” (Eur J Med Chem, 2014)
Calls of active or inactive are those of the source. No cut-off for these calls is given here.

Tests used:
Format in all cases: functional
RXF 393 = assay: Growth inhibition of human RXF393 cells after 48 hrs by SRB assay
Method in brief: (§1)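 NCI five-dose assay against the ~60-cell-line panel (nine cancer types). Tenfold dilutions from 10−4 to 10−8 M were used with continuous 48-h exposure and SRB absorbance readout. Percent growth was computed from time-zero, control and treated absorbances. GI50 is the concentration giving 50% lower net protein increase than controls. Values not reached are reported as beyond the tested range.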

OVCAR-5 = assay: Growth inhibition of human OVCAR5 cells after 48 hrs by SRB assay; method in brief: as §1
SNB-75 = assay: Growth inhibition of human SNB75 cells after 48 hrs by SRB assay; method in brief: as §1
SK-MEL-5 = assay: Growth inhibition of human SK-MEL-5 cells after 48 hrs by SRB assay; method in brief: as §1
CCRF-CEM = assay: Growth inhibition of human CCRF-CEM cells after 48 hrs by SRB assay; method in brief: as §1
SF-539 = assay: Growth inhibition of human SF539 cells after 48 hrs by SRB assay; method in brief: as §1
HCC 2998 = assay: Growth inhibition of human HCC2998 cells after 48 hrs by SRB assay; method in brief: as §1
CAKI-1 = assay: Growth inhibition of human CAKI-1 cells after 48 hrs by SRB assay; method in brief: as §1
KM12 = assay: Growth inhibition of human KM12 cells after 48 hrs by SRB assay; method in brief: as §1
NCI-H322M = assay: Growth inhibition of human NCI-H322M cells after 48 hrs by SRB assay; method in brief: as §1
NCI-H23 = assay: Growth inhibition of human NCI-H23 cells after 48 hrs by SRB assay; method in brief: as §1
OVCAR-8 = assay: Growth inhibition of human OVCAR8 cells after 48 hrs by SRB assay; method in brief: as §1
Hs-578T = assay: Growth inhibition of human Hs 578T cells after 48 hrs by SRB assay; method in brief: as §1
[1] = test system: Trypanosoma brucei brucei; assay: Antitrypanosomal activity against bloodstream form of Trypanosoma brucei brucei strain 90-13 assessed as inhibition of parasite growth at 1 ug/ml after 72 hrs by resazurin reduction test; conditions: strain 90-13, 72 h
Method in brief: (§2)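 Trypanosoma brucei brucei 90-13 bloodstream forms, grown in HMI9 with 10% FCS at 37 °C under 5% CO2. Log-phase parasites were seeded at 10^5 cells/mL with or without inhibitor, with stocks prepared in DMSO. After 72 h, resazurin was added and fluorescence was read at 530/590 nm after a further 4 h. Percent growth inhibition was calculated versus drug-free parasites, with DMSO as control.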

[2] = test system: Trypanosoma brucei brucei; assay: Antitrypanosomal activity against bloodstream form of Trypanosoma brucei brucei strain 90-13 assessed as inhibition of parasite growth at 10 ug/ml after 72 hrs by resazurin reduction test; conditions: strain 90-13, 72 h; method in brief: as §2
786-0 [3] = assay: Growth inhibition of human 786-O cells after 48 hrs by SRB assay; method in brief: as §1
786-0 [4] = assay: Growth inhibition of human 786-0 cells after 48 hrs by SRB assay; method in brief: as §1
HOP-62 = assay: Growth inhibition of human HOP62 cells after 48 hrs by SRB assay; method in brief: as §1
M14 = assay: Growth inhibition of human M14 cells after 48 hrs by SRB assay; method in brief: as §1
EKVX = assay: Growth inhibition of human EKVX cells after 48 hrs by SRB assay; method in brief: as §1
NCI-H522 = assay: Growth inhibition of human NCI-H522 cells after 48 hrs by SRB assay; method in brief: as §1
HOP69 = assay: Growth inhibition of human […] cells after 48 hrs by SRB assay; method in brief: as §1
UO-31 = assay: Growth inhibition of human UO31 cells after 48 hrs by SRB assay
Method in brief: (§3)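 NCI ~60-cell-line five-dose screen. Cells were preincubated 24-48 h, then given compound at 10-fold dilutions from 10^-4 to 10^-8 M with 48 h continuous exposure. SRB protein stain was read by absorbance at time zero, in untreated control and with drug. GI50 was derived from [(Ti-Tz)/(C-Tz)]x100=50, TGI from Ti=Tz, and LC50 from [(Ti-Tz)/Tz]x100=-50.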

HCT-116 = assay: Growth inhibition of human HCT116 cells after 48 hrs by SRB assay; method in brief: as §1
TK-10 = assay: Growth inhibition of human TK10 cells after 48 hrs by SRB assay; method in brief: as §3
BT-549 = assay: Growth inhibition of human BT549 cells after 48 hrs by SRB assay; method in brief: as §1
MDA-MB-231 = assay: Growth inhibition of human MDA-MB-231/ATCC cells after 48 hrs by SRB assay; method in brief: as §1
MDA-MB-435 = assay: Growth inhibition of human MDA-MB-435 cells after 48 hrs by SRB assay; method in brief: as §1
NCI-H460 = assay: Growth inhibition of human NCI-H460 cells after 48 hrs by SRB assay; method in brief: as §1
PC-3 = assay: Growth inhibition of human PC3 cells after 48 hrs by SRB assay; method in brief: as §1
NCI/ADR-RES = assay: Growth inhibition of human NCI/ADR-RES cells after 48 hrs by SRB assay; method in brief: as §1
UACC-257 = assay: Growth inhibition of human UACC257 cells after 48 hrs by SRB assay; method in brief: as §3
Malme-3M = assay: Growth inhibition of human MALME-3M cells after 48 hrs by SRB assay; method in brief: as §1
HOP-92 = assay: Growth inhibition of human HOP92 cells after 48 hrs by SRB assay; method in brief: as §1
SNB- = assay: Growth inhibition of human SNB cells after 48 hrs by SRB assay; method in brief: as §1
OVCAR-4 = assay: Growth inhibition of human OVCAR4 cells after 48 hrs by SRB assay; method in brief: as §1
OVCAR-3 = assay: Growth inhibition of human OVCAR3 cells after 48 hrs by SRB assay; method in brief: as §1
SF-295 = assay: Growth inhibition of human SF295 cells after 48 hrs by SRB assay; method in brief: as §1
U-251 = assay: Growth inhibition of human U251 cells after 48 hrs by SRB assay; method in brief: as §3
UACC-62 = assay: Growth inhibition of human UACC62 cells after 48 hrs by SRB assay; method in brief: as §3
MOLT-4 = assay: Growth inhibition of human MOLT4 cells after 48 hrs by SRB assay; method in brief: as §1
SR = assay: Growth inhibition of human SR cells after 48 hrs by SRB assay; method in brief: as §3
RPMI18226 = assay: Growth inhibition of human […] cells after 48 hrs by SRB assay; method in brief: as §1
A549 = assay: Growth inhibition of human A549/ATCC cells after 48 hrs by SRB assay; method in brief: as §1
LOX IMVI = assay: Growth inhibition of human LOXIMVI cells after 48 hrs by SRB assay; method in brief: as §1
ACHN = assay: Growth inhibition of human ACHN cells after 48 hrs by SRB assay; method in brief: as §1

pGI50 (OVCAR-5): inactive
pGI50 (SK-MEL-5): inactive
pGI50 (CCRF-CEM): inactive
pGI50 (HCC 2998): inactive
pGI50 (NCI-H322M): inactive
pGI50 (NCI-H23): inactive
pGI50 (OVCAR-8): inactive
pGI50 (786-0 [3]): inactive
pGI50 (786-0 [4]): inactive
pGI50 (NCI-H522): inactive
pGI50 (HCT-116): inactive
pGI50 (BT-549): inactive
pGI50 (MDA-MB-231): inactive
pGI50 (MDA-MB-435): inactive
pGI50 (NCI-H460): inactive
pGI50 (PC-3): inactive
pGI50 (OVCAR-4): inactive
pGI50 (OVCAR-3): inactive
pGI50 (U-251): inactive
pGI50 (MOLT-4): inactive
pGI50 (A549): inactive
pGI50 (ACHN): inactive
SMILES: O=C(Nc1nc(-c2ccccc2)cs1)c1cc2ccccc2c(=O)s1
pGI50 (RXF 393): inactive
pTGI (RXF 393): inactive
pTGI (OVCAR-5): inactive
pGI50 (SNB-75): inactive
pTGI (SNB-75): inactive
pTGI (SK-MEL-5): inactive
pTGI (CCRF-CEM): inactive
pGI50 (SF-539): inactive
pTGI (SF-539): inactive
pTGI (HCC 2998): inactive
pGI50 (CAKI-1): inactive
pTGI (CAKI-1): inactive
pGI50 (KM12): inactive
pTGI (KM12): inactive
pTGI (NCI-H322M): inactive
pTGI (NCI-H23): inactive
pTGI (OVCAR-8): inactive
pGI50 (Hs-578T): inactive
pTGI (Hs-578T): inactive
inhibition at 1 µg/mL [1]: 44.2%
inhibition at 10 µg/mL [2]: 7.36%
pTGI (786-0 [3]): inactive
pTGI (786-0 [4]): inactive
pGI50 (HOP-62): inactive
pTGI (HOP-62): inactive
pGI50 (M14): inactive
pTGI (M14): inactive
pGI50 (EKVX): inactive
pTGI (EKVX): inactive
pTGI (NCI-H522): inactive
pGI50 (HOP69): inactive
pTGI (HOP69): inactive
pGI50 (UO-31): inactive
pTGI (UO-31): inactive
pTGI (HCT-116): inactive
pGI50 (TK-10): inactive
pTGI (TK-10): inactive
pTGI (BT-549): inactive
pTGI (MDA-MB-231): inactive
pTGI (MDA-MB-435): inactive
pTGI (NCI-H460): inactive
pTGI (PC-3): inactive
pGI50 (NCI/ADR-RES): inactive
pTGI (NCI/ADR-RES): inactive
pGI50 (UACC-257): inactive
pTGI (UACC-257): inactive
pGI50 (Malme-3M): inactive
pTGI (Malme-3M): inactive
pGI50 (HOP-92): inactive
pTGI (HOP-92): inactive
pGI50 (SNB-): inactive
pTGI (SNB-): inactive
pTGI (OVCAR-4): inactive
pTGI (OVCAR-3): inactive
pGI50 (SF-295): inactive
pTGI (SF-295): inactive
pTGI (U-251): inactive
pGI50 (UACC-62): inactive
pTGI (UACC-62): inactive
pTGI (MOLT-4): inactive
pGI50 (SR): inactive
pTGI (SR): inactive
pGI50 (RPMI18226): inactive
pTGI (RPMI18226): inactive
pTGI (A549): inactive
pGI50 (LOX IMVI): inactive
pTGI (LOX IMVI): inactive
pTGI (ACHN): inactive
